The term viability denotes a read-out of living cells in per cent, often relative to untreated cells. As a reminder, the inhibition is the relative decrease from the control value, in per cent.

The nature of assay [1]: HUVEC growth inhibition – cell-based, human, primary screen (AID 575;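 active = viability at or below 30% in both replicate assays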;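 also: 100% = median of untreated cell wells with 0.1% DMSO on each plate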). The conditions noted are these: HUVEC proliferation, CellTiter-Glo luminescence, 72 h; at 10 µM; stronger effect = lower value. In outline: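 Assay system: primary human umbilical vein endothelial cells / Buffer or medium: endothelial basal medium with 2% FBS plus growth supplements / Compound dosing: one dose, 10 µM final, 0.1% DMSO / Timing: 72 h treatment at 37 °C / Signal: CTG luminescence / Benchmarks: 32 DMSO-only cell-control wells (high), 32 MePR drug-control wells (low) per plate / Plate: collagen-coated 384-well format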
In general terms: Cellular ATP, detected with luciferase, serves as a proxy for viable cell number.

A short description of assay [2]: growth inhibitors of H69AR lung tumor, primary screen, human, duplicate replicates (AID 580).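 Also: 100% = mean luminescence of untreated wells and 0% = no signal.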 The settings on record: H69AR lung tumor cells viability, ATP luminescence, 72 h; at 10 µM; stronger effect = lower value.
Assay [3] can be described thus: reversal of MRP1-mediated doxorubicin resistance, pilot screen, H69AR cells, doxorubicin co-treatment (AID 601;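 active = viability loss from added drug above about 55%, and viability with drug at most 40%, in both replicates, limit read from the data, passing the limit was not always enough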). The settings on record: CellTiter-Glo, 72 h, at 10 µM; for differential viability (reversal): stronger effect = higher value.
Assay [4] is described as follows: 384-well plate pilot, post-Golgi transport modulator project, inhibition of yeast transport mutant growth (AID 636; in the data active = inhibition above about 31%). The conditions noted are these: absorbance 615 nm, about 18 h, stronger effect = higher value.
Assay [5] can be described thus: growth suppression of yeast trafficking mutant, preliminary HTS, modulators of trafficking downstream of Golgi apparatus project, 1536-format plate, OD 615 nm (AID 637; in the data active = inhibition above about 30%). The settings on record: yeast transport mutant growth, absorbance 615 nm, 18 h; stronger effect = higher value.
[6] abbreviates: H69AR cells + 2 uM doxorubicin, measured here: viability with 2 uM doxorubicin, stronger effect = lower value.
The mark [7] stands for this setting: H69AR cells, compound alone cytotoxicity.

Activity calls are given as the source filed them.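 The calls were made as follows, unless noted: active = viability at or under a set limit in both replicates, limit being median viability minus 3 SD (cut at about 48% in these data, passing the limit was not always enough); inconclusive = at or under the limit in just one replicate; inactive = at or above the limit in both replicates.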

For `Cc1nnc(SCC(=O)N2CCC(C(N)=O)CC2)s1`, the viability in assay [1] was 93.5% (inactive); in assay [2], 91.2% (inactive); in assay [3] (setting [6]) it was 99.8%; in assay [3] (setting [7]) it was 91.2%. The differential viability (reversal) in assay [3] (H69AR cells + 2 uM doxorubicin) is -8.62% (inactive). The inhibition was -1.2% (inactive) in assay [4] and -5.24% (inactive) in assay [5].

As to `COc1nc2ccc(C)cc2cc1-c1noc(-c2cccnc2)n1`, the viability was 103% (inactive) in assay [1], 104% (inactive) in assay [2], 91.9% in assay [3] (setting [6]) and 104% in assay [3] (setting [7]). Also, the differential viability (reversal) in assay [3] (H69AR cells + 2 uM doxorubicin) was 11.8% (inactive). Further, the inhibition in assay [4] is -2.37% (inactive); in assay [5], -2.54% (inactive).

Regarding `CCOC(=O)Cc1nnc(NC(=O)CSc2nnc3c4ccccc4n(C(C)C)c3n2)s1`, the viability was 83.9% (inactive) in assay [1], 75.6% (inactive) in assay [2], 74.9% in assay [3] (setting [6]) and 75.6% in assay [3] (setting [7]). Further, the differential viability (reversal) in assay [3] (H69AR cells + 2 uM doxorubicin) was 0.7% (inactive). Further, the inhibition in assay [4] is -0.91% (inactive); in assay [5], -1.43% (inactive).

For `O=C(CN1CCOCC1)Nc1cccc(C(=O)Nc2cccc(C(F)(F)F)c2)c1`, the viability in assay [1] is 95.5% (inactive); in assay [2], 101% (inactive); in assay [3] (setting [6]) it was 92.4%; in assay [3] (setting [7]) it was 101%. Besides, the differential viability (reversal) in assay [3] (H69AR cells + 2 uM doxorubicin) was 8.35% (inactive). The inhibition in assay [4] is -0.26% (inactive); in assay [5] it was 0% (inactive).

With `O=C(Nc1ccc(Cc2ccncc2)cc1)C1CC1`, the viability in assay [1] is 88.2% (inactive); in assay [2] it was 99.5% (inactive); in assay [3] (setting [6]) it was 82.1%; in assay [3] (setting [7]), 99.5%. In addition, in assay [3] (H69AR cells + 2 uM doxorubicin), the differential viability (reversal) is 17.4% (inactive). For the same molecule, the inhibition in assay [4] is -2.21% (inactive); in assay [5], 1.75% (inactive).

As for `CCN1CCN(Cc2c(C)[nH]c3ccc(OC)cc3c2=O)CC1`, the viability was 96.8% (inactive) in assay [1], 93.5% (inactive) in assay [2], 88.8% in assay [3] (setting [6]) and 93.5% in assay [3] (setting [7]). In addition, in assay [3] (H69AR cells + 2 uM doxorubicin), the differential viability (reversal) is 4.75% (inactive). For the same molecule, the values for the inhibition in assay [4] and in assay [5] were -2.73% (inactive) and 4.44% (inactive), respectively.

`O=C(NC12CC3CC(CC(C3)C1)C2)N1CCN(C(=O)C2CCCO2)CC1` (stereo not given): the viability was 111% (inactive) in assay [1], 95.6% (inactive) in assay [2], 84.4% in assay [3] (setting [6]) and 95.6% in assay [3] (setting [7]). Besides, in assay [3] (H69AR cells + 2 uM doxorubicin), the differential viability (reversal) is 11.2% (inactive). In addition, the inhibition in assay [4] is -7.07% (inactive); in assay [5], 5.24% (inactive).

Take `COc1ccc(NC(=O)N2CCC(O)(c3cccnc3)CC2)c(OC)c1`: the viability is 83.6% (inactive) in assay [1], 98.4% (inactive) in assay [2], 86.1% in assay [3] (setting [6]) and 98.4% in assay [3] (setting [7]). Moreover, the differential viability (reversal) in assay [3] (H69AR cells + 2 uM doxorubicin) is 12.3% (inactive). Moreover, the inhibition in assay [4] was -1.43% (inactive); in assay [5] it was -1.11% (inactive).

With `CC12C(=O)N(CCC(=O)O)C(=O)C1C1C=CC2C1` (stereo not given), the viability in assay [1] is 107% (inactive); in assay [2] it was 89.6% (inactive); in assay [3] (setting [6]), 91%; in assay [3] (setting [7]), 89.6%. For the same molecule, the differential viability (reversal) in assay [3] (H69AR cells + 2 uM doxorubicin) is -1.44% (inactive). Further, the results for the inhibition in assay [4] and in assay [5] were -2.37% (inactive) and 2.86% (inactive), respectively.

As to `COc1cccc(CC(NC(C)=O)C(=O)NC2CCN(c3c4c(nc5ncnn35)CCC4)CC2)c1` (stereo not given), the viability in assay [1] was 90.4% (inactive); in assay [2], 96.1% (inactive); in assay [3] (setting [6]) it was 87.9%; in assay [3] (setting [7]), 96.1%. In assay [3] (H69AR cells + 2 uM doxorubicin), the differential viability (reversal) is 8.17% (inactive). In addition, the inhibition in assay [4] is -6.18% (inactive); in assay [5], 3.17% (inactive).

Consider `COc1cc2c(cc1OC)CN(Cc1nc3ccsc3c(=O)[nH]1)CC2`, for which the viability is 99.5% (inactive) in assay [1], 92.2% (inactive) in assay [2], 84.6% in assay [3] (setting [6]) and 92.2% in assay [3] (setting [7]). Moreover, the differential viability (reversal) in assay [3] (H69AR cells + 2 uM doxorubicin) was 7.59% (inactive). Further, the inhibition was -2.73% (inactive) in assay [4] and 3.17% (inactive) in assay [5].

Turning to `CCCn1cc(C(CC(=O)O)C(=O)O)c2ccccc21` (stereo not given), the viability in assay [1] was 92.8% (inactive); in assay [2], 89.1% (inactive); in assay [3] (setting [6]), 93%; in assay [3] (setting [7]), 89.1%. Also, the differential viability (reversal) in assay [3] (H69AR cells + 2 uM doxorubicin) is -3.86% (inactive). In addition, the values for the inhibition in assay [4] and in assay [5] were -7.33% (inactive) and 5.24% (inactive), respectively.

Take `CCC(C)(C)n1nnnc1C(c1ccccc1OC)N1CCSCC1` (stereo not given): the viability is 99.6% (inactive) in assay [1], 90% (inactive) in assay [2], 82.3% in assay [3] (setting [6]) and 90% in assay [3] (setting [7]). Moreover, the differential viability (reversal) in assay [3] (H69AR cells + 2 uM doxorubicin) is 7.71% (inactive). Besides, the inhibition in assay [4] was -0.78% (inactive); in assay [5], -4.76% (inactive).

In the case of `COc1cc(NC(=O)Cc2ccccc2OC)cc(OC)c1`, the viability was 96.9% (inactive) in assay [1], 95.7% (inactive) in assay [2], 92% in assay [3] (setting [6]) and 95.7% in assay [3] (setting [7]). Further, the differential viability (reversal) in assay [3] (H69AR cells + 2 uM doxorubicin) is 3.67% (inactive). Besides, the inhibition is 0.27% (inactive) in assay [4] and -6.67% (inactive) in assay [5].

On to `CC1(C)NC(=O)N(CN2C(=O)NC(C)(C)C2=O)C1=O`, for which the viability in assay [1] was 99.6% (inactive); in assay [2], 102% (inactive); in assay [3] (setting [6]), 90.8%; in assay [3] (setting [7]) it was 102%. The differential viability (reversal) in assay [3] (H69AR cells + 2 uM doxorubicin) is 11.1% (inactive). For the same molecule, the inhibition in assay [4] is -3.33% (inactive); in assay [5], -1.11% (inactive).

Regarding `O=C(c1ccccc1)N1CCN(Cc2ccccc2Br)CC1`, the viability in assay [1] is 105% (inactive); in assay [2], 92.3% (inactive); in assay [3] (setting [6]), 89.4%; in assay [3] (setting [7]) it was 92.3%. Besides, the differential viability (reversal) in assay [3] (H69AR cells + 2 uM doxorubicin) is 2.89% (inactive). The inhibition was -4.53% (inactive) in assay [4] and -4.6% (inactive) in assay [5].

For the molecule `CCC(C)c1ccc(NC(=O)C2CC2)cc1` (stereo not given), the viability was 88.6% (inactive) in assay [1], 90.3% (inactive) in assay [2], 80.9% in assay [3] (setting [6]) and 90.3% in assay [3] (setting [7]). Moreover, the differential viability (reversal) in assay [3] (H69AR cells + 2 uM doxorubicin) is 9.41% (inactive). Further, the inhibition was -1.82% (inactive) in assay [4] and 2.06% (inactive) in assay [5].

For the molecule `COc1ccccc1NC(=O)N1CCN(c2ccccc2F)CC1`, the viability was 108% (inactive) in assay [1], 93.8% (inactive) in assay [2], 74.3% in assay [3] (setting [6]) and 93.8% in assay [3] (setting [7]). The differential viability (reversal) in assay [3] (H69AR cells + 2 uM doxorubicin) was 19.5% (inactive). Besides, the results for the inhibition in assay [4] and in assay [5] were -5.87% (inactive) and 1.11% (inactive), respectively.

For `COc1cccc(CN(C(=O)c2cc3ccccc3oc2=O)C2CC2)c1`, the viability is 99.1% (inactive) in assay [1], 102% (inactive) in assay [2], 96.1% in assay [3] (setting [6]) and 102% in assay [3] (setting [7]). Also, the differential viability (reversal) in assay [3] (H69AR cells + 2 uM doxorubicin) was 5.67% (inactive). Besides, the inhibition in assay [4] is -0.13% (inactive); in assay [5], 0% (inactive).

For the molecule `N#CCc1nc(CSc2nc3ccccc3s2)cs1`, the viability in assay [1] is 99.1% (inactive); in assay [2] it was 91.3% (inactive); in assay [3] (setting [6]), 82.4%; in assay [3] (setting [7]) it was 91.3%. The differential viability (reversal) in assay [3] (H69AR cells + 2 uM doxorubicin) is 8.82% (inactive). Besides, the inhibition in assay [4] was -1.04% (inactive); in assay [5] it was 3.02% (inactive).
